Laboratory results from ChEMBL document CHEMBL5376013, “Design, synthesis and biological evaluation of novel morpholinopyrimidine-5-carbonitrile derivatives as dual PI3K/mTOR inhibitors” (RSC Med Chem, 2024).

How the values were obtained:
Type in all cases: functional
Settings in all cases: read-out: GI
SW-620 = test: Antitumor activity against human SW-620 cells assessed as growth inhibition at 10 uM relative to control
Procedure, shortened: (§1)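 Drug exposure 48 h at 37 °C, 5% CO2. Adherent cells fixed with cold TCA (10% final), suspension cells with TCA (16% final). Stained with 0.4% SRB in 1% acetic acid, dissolved in 10 mM Tris, A515. Growth relative to time-zero and untreated control.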

SNB-75 = test: Antitumor activity against human SNB-75 cells assessed as growth inhibition at 10 uM relative to control; procedure, shortened: as §1
RXF 393 = test: Antitumor activity against human RXF 393 cells assessed as growth inhibition at 10 uM relative to control
Procedure, shortened: (§2)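 After drug addition, plates were incubated 48 h at 37 °C under 5% CO2. Adherent cells were fixed with cold TCA (10% final, 60 min, 4 °C) and suspension cells with 16% final TCA. Staining used 0.4% SRB in 1% acetic acid, solubilized in 10 mM trizma, read at A515. Percent growth was calculated from time-zero, control and treated absorbances.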

MDA-MB-435 = test: Antitumor activity against human MDA-MB-435 cells assessed as growth inhibition at 10 uM relative to control; procedure, shortened: as §2
OVCAR-8 = test: Antitumor activity against human OVCAR-8 cells assessed as growth inhibition at 10 uM relative to control; procedure, shortened: as §2
Malme-3M = test: Antitumor activity against human Malme-3M cells assessed as growth inhibition at 10 uM relative to control; procedure, shortened: as §2
CCRF-CEM = test: Antitumor activity against human CCRF-CEM cells assessed as growth inhibition at 10 uM relative to control; procedure, shortened: as §2
LOX IMVI = test: Antitumor activity against human LOX IMVI cells assessed as growth inhibition at 10 uM relative to control; procedure, shortened: as §2
NCI-H226 = test: Antitumor activity against human NCI-H226 cells assessed as growth inhibition at 10 uM relative to control; procedure, shortened: as §2
OVCAR-5 = test: Antitumor activity against human OVCAR-5 cells assessed as growth inhibition at 10 uM relative to control; procedure, shortened: as §2
MCF7 = test: Antitumor activity against human MCF7 cells assessed as growth inhibition at 10 uM relative to control; procedure, shortened: as §2
U-251 = test: Antitumor activity against human U-251 cells assessed as growth inhibition at 10 uM relative to control; procedure, shortened: as §1
SK-OV-3 = test: Antitumor activity against human SK-OV-3 cells assessed as growth inhibition at 10 uM relative to control; procedure, shortened: as §1
EKVX = test: Antitumor activity against human EKVX cells assessed as growth inhibition at 10 uM relative to control; procedure, shortened: as §2
PC-3 = test: Antitumor activity against human PC-3 cells assessed as growth inhibition at 10 uM relative to control; procedure, shortened: as §2
SF-268 = test: Antitumor activity against human SF-268 cells assessed as growth inhibition at 10 uM relative to control; procedure, shortened: as §2
SK-MEL-28 = test: Antitumor activity against human SK-MEL-28 cells assessed as growth inhibition at 10 uM relative to control; procedure, shortened: as §1
OVCAR-3 = test: Antitumor activity against human OVCAR-3 cells assessed as growth inhibition at 10 uM relative to control; procedure, shortened: as §2
SF-539 = test: Antitumor activity against human SF-539 cells assessed as growth inhibition at 10 uM relative to control; procedure, shortened: as §2
TK-10 = test: Antitumor activity against human TK-10 cells assessed as growth inhibition at 10 uM relative to control; procedure, shortened: as §1
NCI/ADR-RES = test: Antitumor activity against human NCI-ADR-RES cells assessed as growth inhibition at 10 uM relative to control; procedure, shortened: as §2
SK-MEL-2 = test: Antitumor activity against human SK-MEL-2 cells assessed as growth inhibition at 10 uM relative to control; procedure, shortened: as §2
NCI-H23 = test: Antitumor activity against human NCI-H23 cells assessed as growth inhibition at 10 uM relative to control; procedure, shortened: as §2
NCI-H522 = test: Antitumor activity against human NCI-H522 cells assessed as growth inhibition at 10 uM relative to control; procedure, shortened: as §2
T47D = test: Antitumor activity against human T47D cells assessed as growth inhibition at 10 uM relative to control; procedure, shortened: as §1
HCT-116 = test: Antitumor activity against human HCT-116 cells assessed as growth inhibition at 10 uM relative to control; procedure, shortened: as §2
ACHN = test: Antitumor activity against human ACHN cells assessed as growth inhibition at 10 uM relative to control; procedure, shortened: as §2
K562 = test: Antitumor activity against human K562 cells assessed as growth inhibition at 10 uM relative to control; procedure, shortened: as §2
SNB-19 = test: Antitumor activity against human SNB-19 cells assessed as growth inhibition at 10 uM relative to control; procedure, shortened: as §1
COLO 205 = test: Antitumor activity against human COLO 205 cells assessed as growth inhibition at 10 uM relative to control; procedure, shortened: as §2
BT-549 = test: Antitumor activity against human BT-549 cells assessed as growth inhibition at 10 uM relative to control; procedure, shortened: as §2
MOLT-4 = test: Antitumor activity against human MOLT-4 cells assessed as growth inhibition at 10 uM relative to control; procedure, shortened: as §2
UACC-257 = test: Antitumor activity against human UACC-257 cells assessed as growth inhibition at 10 uM relative to control; procedure, shortened: as §1
UACC-62 = test: Antitumor activity against human UACC-62 cells assessed as growth inhibition at 10 uM relative to control; procedure, shortened: as §1
DU-145 = test: Antitumor activity against human DU-145 cells assessed as growth inhibition at 10 uM relative to control; procedure, shortened: as §2
SN12C = test: Antitumor activity against human SN12C cells assessed as growth inhibition at 10 uM relative to control; procedure, shortened: as §1
786-0 = test: Antitumor activity against human 786-0 cells assessed as growth inhibition at 10 uM relative to control; procedure, shortened: as §2
HCT-15 = test: Antitumor activity against human HCT-15 cells assessed as growth inhibition at 10 uM relative to control; procedure, shortened: as §2
HT-29 = test: Antitumor activity against human HT-29 cells assessed as growth inhibition at 10 uM relative to control; procedure, shortened: as §2
CAKI-1 = test: Antitumor activity against human CAKI-1 cells assessed as growth inhibition at 10 uM relative to control; procedure, shortened: as §2
M14 = test: Antitumor activity against human M14 cells assessed as growth inhibition at 10 uM relative to control; procedure, shortened: as §2
KM12 = test: Antitumor activity against human KM12 cells assessed as growth inhibition at 10 uM relative to control; procedure, shortened: as §2
RPMI-8226 = test: Antitumor activity against human RPMI-8226 cells assessed as growth inhibition at 10 uM relative to control; procedure, shortened: as §2
SK-MEL-5 = test: Antitumor activity against human SK-MEL-5 cells assessed as growth inhibition at 10 uM relative to control; procedure, shortened: as §1
A498 = test: Antitumor activity against human A498 cells assessed as growth inhibition at 10 uM relative to control; procedure, shortened: as §2
NCI-H322M = test: Antitumor activity against human NCI-H322M cells assessed as growth inhibition at 10 uM relative to control; procedure, shortened: as §2

N#Cc1c(-c2ccc(Cl)cc2)nc(N/N=C/c2ccc[nH]2)nc1N1CCOCC1
inhibition of growth at 10 µM (SW-620): 10.8% | inhibition of growth at 10 µM (SNB-75): < 1% | inhibition of growth at 10 µM (RXF 393): < 1% | inhibition of growth at 10 µM (MDA-MB-435): < 1% | inhibition of growth at 10 µM (OVCAR-8): 14.9% | inhibition of growth at 10 µM (Malme-3M): < 11.1% | inhibition of growth at 10 µM (CCRF-CEM): 79.2% | inhibition of growth at 10 µM (LOX IMVI): 12.2% | inhibition of growth at 10 µM (NCI-H226): 31.1% | inhibition of growth at 10 µM (OVCAR-5): < 1% | inhibition of growth at 10 µM (MCF7): < 29.3% | inhibition of growth at 10 µM (U-251): < 1% | inhibition of growth at 10 µM (SK-OV-3): 15.3% | inhibition of growth at 10 µM (EKVX): 34% | inhibition of growth at 10 µM (PC-3): 53.4% | inhibition of growth at 10 µM (SF-268): 53.8% | inhibition of growth at 10 µM (SK-MEL-28): < 1% | inhibition of growth at 10 µM (OVCAR-3): 54.4% | inhibition of growth at 10 µM (SF-539): 66.6% | inhibition of growth at 10 µM (TK-10): 36.7% | inhibition of growth at 10 µM (NCI/ADR-RES): 15.5% | inhibition of growth at 10 µM (SK-MEL-2): < 1% | inhibition of growth at 10 µM (NCI-H23): < 1% | inhibition of growth at 10 µM (NCI-H522): 91.7% | inhibition of growth at 10 µM (T47D): 35.1% | inhibition of growth at 10 µM (HCT-116): < 1% | inhibition of growth at 10 µM (ACHN): 17.5% | inhibition of growth at 10 µM (K562): 55.8% | inhibition of growth at 10 µM (SNB-19): 25.8% | inhibition of growth at 10 µM (COLO 205): 18.4% | inhibition of growth at 10 µM (BT-549): 83.1% | inhibition of growth at 10 µM (MOLT-4): 82.6% | inhibition of growth at 10 µM (UACC-257): 12.1% | inhibition of growth at 10 µM (UACC-62): 12% | inhibition of growth at 10 µM (DU-145): 15.8% | inhibition of growth at 10 µM (SN12C): 59.9% | inhibition of growth at 10 µM (786-0): 76.1% | inhibition of growth at 10 µM (HCT-15): 21.1% | inhibition of growth at 10 µM (HT-29): 33.8% | inhibition of growth at 10 µM (CAKI-1): < 1% | inhibition of growth at 10 µM (M14): < 1% | inhibition of growth at 10 µM (KM12): 63.5% | inhibition of growth at 10 µM (RPMI-8226): 93.6% | inhibition of growth at 10 µM (SK-MEL-5): 14.8% | inhibition of growth at 10 µM (A498): 68.3% | inhibition of growth at 10 µM (NCI-H322M): < 1%
